This is an account of results in ChEMBL document CHEMBL1142519, “Synthesis and antiprotozoal activity of cationic 2-phenylbenzofurans” (J Med Chem, 2008).

Molecules are shown by their SMILES. pIC50: −log10 of the molar value.

In data set [1] the test system is Trypanosoma brucei rhodesiense. The data set is described as follows: Antitrypanosomal activity against Trypanosoma brucei rhodesiense STIB 900 infected acute mouse model assessed as survival time at 5 mg/kg, ip administered daily for 4 days. Particulars: route intraperitoneal. Format: functional. The method, boiled down:
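STIB900 acute mouse model of T. b. rhodesiense infection, with intraperitoneal dosing. Read-out is the average days of survival of treated mice. Cures are counted as mice that survive and stay parasite-free for 60 days.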

The test system of a further data set is Plasmodium falciparum. The data set is described as follows: Antiplasmodial activity against chloroquine-resistant Plasmodium falciparum K1. Format: functional, organism-based. The method, boiled down: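 In vitro IC50 against chloroquine-resistant P. falciparum K1, reported as the average of duplicate determinations.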
A short description of data set [2]: Selectivity index, ratio of IC50 for rat L6 cells to IC50 for Trypanosoma brucei rhodesiense STIB 900. Format: toxicity, cell-based. The conditions noted are these: read-out: Ratio IC50. The method, boiled down: (§1)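 Ratio of the L6 rat myoblast cytotoxicity IC50 to the IC50 against the parasite named in the line. Each IC50 is the average of duplicate determinations.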

For a further data set, the system named is Leishmania donovani. As to the kind of experiment: Antileishmanial activity against Leishmania donovani MHOM/SD/62/1S-CL2D axenic amastigotes. In kind it is functional, organism-based. The method, boiled down:
(§2)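 IC50 values in µM, each the average of duplicate determinations. Parasites were T. b. rhodesiense STIB900 and axenic amastigotes of L. donovani MHOM/SD/62/1S-CL2D. Cytotoxicity was run on rat L6 myoblast cells.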

In another data set the test system is L6. The data set is described as follows: Cytotoxicity against rat L6 cells. Format: cell-based. The method, boiled down:
as §2

Data set [3] can be described thus: Selectivity index, ratio of IC50 for rat L6 cells to IC50 for chloroquine-resistant Plasmodium falciparum K1. In kind it is toxicity, cell-based. Particulars: read-out: Ratio IC50. The method, boiled down:
as §1

For data set [4], the system named is Trypanosoma brucei rhodesiense. As to the kind of experiment: Antitrypanosomal activity against Trypanosoma brucei rhodesiense STIB 900 bloodstream trypomastigotes. Format: functional, organism-based. The procedure, abridged:
as §2

Data set [5] in a line: Selectivity index, ratio of IC50 for rat L6 cells to IC50 for Leishmania donovani MHOM/SD/62/1S-CL2D. Format: toxicity, cell-based. The conditions noted are these: read-out: Ratio IC50. The method, boiled down: as §1

The pIC50 is the negative decadic logarithm of the IC50, by convention in mol/L. A higher pIC50 goes with a low IC50. Consider `COc1cc(C(=N)N)ccc1-c1cc2cc(C(=N)N)ccc2o1`, for which the Survival in data set [1] is over 47 days. Further, the pIC50 with Plasmodium falciparum is 8.52; with Leishmania donovani it was 5.70; with L6 it was 3.80; in data set [4], 8.52. The selectivity ratio is 52300 in data set [2], 52300 in data set [3] and 80 in data set [5].
For the compound `c1cc(-c2cc3ccc(C4=NCCN4)cc3o2)ccc1C1=NCCN1`, the pIC50 in the data set on Plasmodium falciparum is 6.96; with Leishmania donovani, under 4.30; with L6, 5.35; in data set [4], 6.50. Further, the selectivity ratio in data set [2] is 14; in data set [3], 41; in data set [5], under 0.1.
Take `COc1cc(C2=NCCN2)ccc1-c1cc2cc(C3=NCCN3)ccc2o1`: the pIC50 in the data set with Plasmodium falciparum was 7.51; in the data set on Leishmania donovani, 4.22; in the data set with L6, 5.13; in data set [4], 6.61. For the same compound, the results for the selectivity ratio in data set [2], in data set [3] and in data set [5] were 30, 239 and 0.1, respectively.
`COc1ccc(C(=N)N)cc1-c1cc2cc(C(=N)N)ccc2o1`: in data set [1], the Survival is over 57 days. In addition, the pIC50 is 7.40 with Plasmodium falciparum, 5.24 in the data set on Leishmania donovani, 3.75 with L6 and 8.70 in data set [4]. Moreover, the results for the selectivity ratio in data set [2], in data set [3] and in data set [5] were 89500, 4480 and 31, respectively.
On to `Oc1ccc(C2=NCCN2)cc1-c1cc2cc(C3=NCCN3)ccc2o1`, for which the pIC50 was 7.64 in the data set with Plasmodium falciparum, 4.24 in the data set on Leishmania donovani, under 3.70 with L6 and 6.64 in data set [4]. The selectivity ratio in data set [2] was over 877; in data set [3], over 8650; in data set [5], 4.
Regarding `c1c[nH]c(-c2ccc(-c3cc4cc(-c5ncc[nH]5)ccc4o3)cc2)n1`, the pIC50 with Plasmodium falciparum was 7.48; with Leishmania donovani, under 4.00; with L6 it was 5.48; in data set [4] it was 6.22. Further, the selectivity ratio in data set [2] is 5; in data set [3], 100; in data set [5] it was under 0.03.
For `c1cc(C2=NCCN2)cc(-c2cc3ccc(C4=NCCN4)cc3o2)c1`, the pIC50 in the data set on Plasmodium falciparum was 6.69; with Leishmania donovani it was under 4.00; in the data set on L6 it was 4.89; in data set [4], 6.48. In addition, the results for the selectivity ratio in data set [2], in data set [3] and in data set [5] were 38, 62 and 0.1, respectively.
Turning to `CC(C)NC(=N)c1ccc(-c2cc3ccc(C(=N)NC(C)C)cc3o2)cc1`, the Survival in data set [1] was over 38.5 days. In addition, the pIC50 was 7.82 in the data set on Plasmodium falciparum, 4.92 in the data set on Leishmania donovani, under 3.70 with L6 and 6.83 in data set [4]. Besides, the selectivity ratio in data set [2] was over 1340; in data set [3] it was over 13300; in data set [5], over 17.
As for `COc1ccc(C(=N)N)cc1-c1cc2ccc(C(=N)N)cc2o1`, the Survival in data set [1] was over 48 days. Besides, the pIC50 in the data set on Plasmodium falciparum was 7.74; in the data set on Leishmania donovani, 5.44; with L6 it was 3.89; in data set [4], 7.96. Further, the selectivity ratio turned out to be 11600 in data set [2], 7110 in data set [3] and 36 in data set [5].
For `COc1ccc(C(=N)NC(C)C)cc1-c1cc2ccc(C(=N)NC(C)C)cc2o1`, the pIC50 was 6.53 with Plasmodium falciparum, 4.27 in the data set on Leishmania donovani, under 3.76 in the data set on L6 and 6.03 in data set [4]. The selectivity ratio is over 188 in data set [2], over 597 in data set [3] and over 3 in data set [5].
Take `N=C(N)c1ccc(OCCCCCOc2ccc(C(=N)N)cc2)cc1` [PENTAMIDINE]: the Survival in data set [1] is over 45 days. The compound further showed a pIC50 in the data set with Leishmania donovani of 5.74.
Turning to `N=C(N)c1ccc(-c2cc3ccc(C(=N)N)cc3o2)c(O)c1`, the Survival in data set [1] was over 39 days. The pIC50 in the data set with Plasmodium falciparum is 7.15; with Leishmania donovani it was 4.54; in the data set with L6, under 3.66; in data set [4], 8.40. Besides, the values for the selectivity ratio in data set [2], in data set [3] and in data set [5] were over 55200, over 3160 and over 8, respectively.
Turning to `N=C(N)c1ccc(O)c(-c2cc3ccc(C(=N)N)cc3o2)c1`, in data set [1], the Survival was over 36 days. Further, the pIC50 was 6.42 with Plasmodium falciparum, 4.39 in the data set on Leishmania donovani, 3.79 in the data set on L6 and 7.54 in data set [4]. Further, the values for the selectivity ratio in data set [2], in data set [3] and in data set [5] were 5660, 434 and 4, respectively.
Turning to `CC(C)NC(=N)c1cccc(-c2cc3ccc(C(=N)NC(C)C)cc3o2)c1`, the pIC50 was 7.23 with Plasmodium falciparum, 4.62 in the data set on Leishmania donovani, under 3.70 with L6 and 6.27 in data set [4]. For the same compound, the selectivity ratio in data set [2] was over 375; in data set [3], over 3390; in data set [5] it was over 8.
For `CC(C)NC(=N)c1cccc(-c2cc3cc(C(=N)NC(C)C)ccc3o2)c1`, the pIC50 in the data set with Plasmodium falciparum was 6.48; in the data set on Leishmania donovani it was 4.89; with L6, under 3.70; in data set [4] it was 6.33. Also, the selectivity ratio in data set [2] is over 421; in data set [3], over 601; in data set [5], over 15.
With `COc1cc(C(=N)N)ccc1-c1cc2ccc(C(=N)N)cc2o1`, the Survival in data set [1] was over 34.5 days. Besides, the pIC50 in the data set on Plasmodium falciparum was 7.70; with Leishmania donovani, 5.43; in the data set on L6 it was 3.97; in data set [4] it was 8.52. Also, the selectivity ratio in data set [2] was determined as 36000; in data set [3], 5400; in data set [5], 29.
Take `c1cc(C2=NCCN2)cc(-c2cc3cc(C4=NCCN4)ccc3o2)c1`: the pIC50 is 7.12 in the data set on Plasmodium falciparum, 4.62 in the data set on Leishmania donovani, 4.47 in the data set with L6 and 7.11 in data set [4]. Also, the selectivity ratio in data set [2] amounted to 435; in data set [3], 446; in data set [5], 1.5.
With `COc1ccc(C(=N)NC(C)C)cc1-c1cc2cc(C(=N)NC(C)C)ccc2o1`, the pIC50 with Plasmodium falciparum was 6.60; with Leishmania donovani it was 4.60; with L6, under 3.75; in data set [4] it was 6.81. Besides, the selectivity ratio in data set [2] was over 1160; in data set [3], over 716; in data set [5], over 7.
On to `C[C@@H]1CC[C@H]2[C@@H](C)C(=O)O[C@@H]3O[C@@]4(C)CC[C@@H]1[C@]32OO4` [ARTEMISININ], for which the selectivity ratio in data set [3] was 75000.
For the compound `COc1cc(C(=N)NC(C)C)ccc1-c1cc2ccc(C(=N)NC(C)C)cc2o1`, the Survival in data set [1] was over 38 days. Moreover, the negative-log IC50 (pIC50) in the data set with Plasmodium falciparum was 6.69; in the data set with Leishmania donovani, 4.49; with L6, under 3.74; in data set [4] it was 7.27. Besides, the selectivity ratio was over 3350 in data set [2], over 879 in data set [3] and over 6 in data set [5].
Turning to `CC(C)NC(=N)c1ccc(O)c(-c2cc3cc(C(=N)NC(C)C)ccc3o2)c1`, the pIC50 is 6.29 in the data set on Plasmodium falciparum, 4.40 in the data set with Leishmania donovani, under 3.74 in the data set with L6 and 6.00 in data set [4]. Moreover, the selectivity ratio in data set [2] was over 179; in data set [3], over 349; in data set [5], over 5.
Take `CC(C)NC(=N)c1ccc(O)c(-c2cc3ccc(C(=N)NC(C)C)cc3o2)c1`: the pIC50 with Plasmodium falciparum is 6.20; with Leishmania donovani it was under 4.00; in the data set on L6, under 3.73; in data set [4] it was 5.29. Moreover, the selectivity ratio in data set [2] is over 37; in data set [3] it was over 294.
In the case of `COc1cc(C(=N)NC(C)C)cc2cc(-c3ccc(C(=N)NC(C)C)cc3)oc12`, the pIC50 was 7.32 with Plasmodium falciparum, 4.82 in the data set with Leishmania donovani, under 3.72 in the data set on L6 and 7.05 in data set [4]. For the same compound, the figures for the selectivity ratio in data set [2], in data set [3] and in data set [5] were over 2110, over 3960 and over 12, respectively.
For the compound `N=C(N)c1cccc(-c2cc3cc(C(=N)N)ccc3o2)c1`, the pIC50 in the data set on Plasmodium falciparum was 7.72; in the data set on Leishmania donovani, 5.24; with L6 it was 4.67; in data set [4] it was 7.62. Further, the results for the selectivity ratio in data set [2], in data set [3] and in data set [5] were 883, 1120 and 4, respectively.
In the case of `c1ccc2[nH]c(-c3ccc(-c4cc5cc(C6=NCCN6)ccc5o4)cc3)nc2c1`, the pIC50 in the data set with Plasmodium falciparum was 7.21; in the data set on Leishmania donovani, under 4.00; with L6, 4.23; in data set [4] it was 6.64. Also, the selectivity ratio in data set [2] is 260; in data set [3] it was 972; in data set [5], under 0.6.
